In ChEMBL document CHEMBL1130261, “Identification of novel farnesyl protein transferase inhibitors using three-dimensional database searching methods” (J Med Chem, 1997):

How the values were obtained:
Assay type in all cases: protein-complex assay
[1] = target: T1, Protein farnesyltransferase (Homo sapiens, UniProt P49354+P49356); assay: Inhibitory activity against recombinant human farnesyltransferase
[2] = target: T1, Protein farnesyltransferase; assay: Inhibitory activity against farnesyltransferase (FPT) (20 ug/mL)
In short: (§1)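 Primary scintillation proximity assay (SPA) following the kit protocol, with a biotinylated substrate peptide bearing the K-Ras carboxy-terminal sequence.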

[3] = target: Protein farnesyl/geranylgeranyl transferase (Homo sapiens) (UniProt P49354+P49356+P53609); assay: Selectivity was expressed as the ratio of the Geranylgeranyl transferase type I to FPT inhibitory activities (IC50)
[4] = target: Geranylgeranyl transferase type I (Homo sapiens, UniProt P49354+P53609); assay: Inhibitory activity against Geranylgeranyl transferase type I
[5] = target: T1, Protein farnesyltransferase; assay: Inhibition of Farnesyltransferase (FPT) in FPT Ras/TCA assay
In short: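 Secondary FPT assay measuring transfer of [³H]farnesyl from [³H]farnesyl pyrophosphate to His₆-H-Ras-CVLS. Labelled protein was collected by TCA precipitation. IC50 values were obtained from this Ras/TCA format.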

[6] = target: T1, Protein farnesyltransferase; assay: Inhibition of farnesyltransferase (FTP) at 20 ug/mL; in short: as §1
[7] = target: T1, Protein farnesyltransferase; assay: Inhibition of Farnesyltransferase

Structure (SMILES)	IC50 [1] [µM]	inhibition [2] [%]	also measured
Clc1ccc2c(c1)S[C@H](Cn1ccnc1)[C@@H]2OCc1ccsc1	16	95	
O[C@H]1c2cc3c(cc2S[C@H]1Cn1ccnc1)CCCC3	> 70		
Clc1ccc2c(c1)S[C@H](Cn1ccnc1)[C@@H]2OCc1cnc2cc3c(cc2c1Cl)OCO3	2.5	69	Selectivity ratio [3]: 0.6; IC50 [4]: 1.4 µM; IC50 [5]: 3.1 µM
O=C(Cc1ccccc1)N1CCN(C2c3ccc(Cl)cc3CCc3cccnc32)CC1 (stereo not given)	2.7		
Clc1ccc2c(c1)S[C@H](Cn1ccnc1)[C@@H]2OCc1cc(Cl)sc1Cl		89	
NC1CCC(C(=O)N2CCC(=C3c4ccc(Cl)cc4CCc4cccnc43)CC2)CC1 (stereo not given)	5		
[O-][S+]1c2cc(Cl)ccc2[C@@H](OCc2ccsc2Cl)[C@H]1Cn1ccnc1 (stereo not given in full)	20.8	79	
OCc1nccn1C[C@H]1Sc2cc(Cl)ccc2[C@H]1OCc1ccsc1Cl		30	
CC(=O)N1CCN(c2nc(CO[C@@H]3c4cc(C(C)(C)C)ccc4S[C@@H]3Cn3ccnc3)ns2)CC1		86	IC50 [4]: > 39 µM
Clc1ccc(COC2c3c(Cl)cc(Cl)cc3SC2Cn2ccnc2)c(Cl)c1 (stereo not given)	12.3	60	
[O-][n+]1ccc(CN2CCC(=C3c4ccccc4CCc4cccnc43)CC2)cc1	1830		
CN1CCC(C2c3ccccc3CCc3cccnc32)CC1 (stereo not given)	724		
Clc1sccc1CO[C@@H]1c2cc3c(cc2S[C@@H]1Cn1ccnc1)CCCC3	10.8	61	
Fc1ccc2c(c1)[C@@H](OCc1c(F)cccc1Cl)[C@@H](Cn1ccnc1)S2	2.3	94	
Clc1ccc2c(c1)S[C@H](Cn1ccnc1)[C@@H]2OCc1ccsc1Cl	2.3	96	
OC1c2ccc(Cl)cc2SC1Cn1ccnc1 (stereo not given)		58	
Clc1ccc2c(c1)S[C@H](Cn1ccnc1)[C@@H]2OCc1c(Cl)ccc2c1OCO2	3.2	80	
O=C(Cc1ccncc1)N1CCC(=C2c3ccccc3CSc3ccccc32)CC1	2.3		
Clc1ccc2c(c1)C(OCc1ccsc1Cl)C(Cn1ccnc1)S2 (stereo not given)	2.5	92	
Clc1cccc2c1S[C@H](Cn1ccnc1)[C@@H]2OCc1ccsc1Cl	6	92	
O=S1(=O)c2cc(Cl)ccc2C(OCc2ccc(Cl)cc2Cl)C1Cn1ccnc1 (stereo not given)	45.9	60	
O=C(O)c1ccc(C(=O)N2CCC(=C3c4ccc(Cl)cc4CCc4cccnc43)CC2)cc1	5.3		

Structure (SMILES)	IC50 [1] [µM]	inhibition [2] [%]	also measured
Fc1ccc2c(c1)S[C@H](Cn1ccnc1)[C@@H]2OCc1ccsc1	13.6	91	
FC(F)(F)c1ccc2c(c1)S[C@H](Cn1ccnc1)[C@@H]2OCc1ccsc1Cl	10.7	75	
OC1c2cc(Cl)ccc2SC1Cn1ccnc1 (stereo not given)	> 75		
C=CCO[C@@H]1c2ccc(Cl)cc2S[C@@H]1Cn1ccnc1	8.5	88	
O=C(Cc1cccnc1)N1CCN(C(c2ccc(Cl)cc2)c2ccccn2)CC1 (stereo not given)	38.3		
O[C@@H]1c2cc(Br)ccc2S[C@@H]1Cn1ccnc1		44	
O=C(Nc1cccnc1)N1CCN(C2c3ccc(Cl)cc3CCc3cccnc32)CC1 (stereo not given)	1.3		
Clc1ccc2c(c1)S[C@H](CN1CCOCC1)[C@@H]2OCc1ccsc1Cl		2	
Clc1ccc2c(c1)S[C@H](Cn1ccnc1)[C@@H]2OCc1cscn1	10.7	90	
Cc1onc(-c2ccccc2)c1CO[C@@H]1c2ccc(Cl)cc2S[C@@H]1Cn1ccnc1	2.5	90	
Clc1ccc(COC2c3ccc(Cl)cc3SC2Cn2ccnc2)c(Cl)c1 (stereo not given)	5.4	75	
Cc1cccc2c1[C@@H](O)[C@@H](Cn1ccnc1)S2	266	14	
O[C@@H]1c2ccc(F)cc2S[C@@H]1Cn1ccnc1		38	
O[C@@H]1c2ccc(C(F)(F)F)cc2S[C@@H]1Cn1ccnc1		42	
Fc1cccc(Cl)c1CO[C@@H]1c2ccc(Cl)cc2S[C@@H]1Cn1ccnc1	4.4	92	
O[C@@H]1c2cccc(Cl)c2S[C@@H]1Cn1ccnc1		44	
Clc1ccc2c(c1)C(OCc1c(Cl)cccc1Cl)C(Cn1ccnc1)S2 (stereo not given)	5.3	85	
O[C@@H]1c2cc(F)ccc2S[C@@H]1Cn1ccnc1		23	
Fc1ccc2c(c1)[C@@H](OCc1c(Cl)cccc1Cl)[C@@H](Cn1ccnc1)S2	2.7	90	
O=C(Nc1ccncc1)C1CCN(C2c3ccc(Cl)cc3CCc3cccnc32)CC1 (stereo not given)	9.2		
CC(C)(C)CC(=O)N1CCC(=C2c3ccc(Cl)cc3CCc3cccnc32)CC1	9.8		

Continued by falling IC50 [1], values first:

IC50 [1] [µM]	inhibition [2] [%]	Structure (SMILES)	also measured
2.1		O=C(Cc1ccncc1)N1CCC(=C2c3ccc(Cl)cc3CCc3ccc[n+]([O-])c32)CC1	
2	88	Clc1ccc2c(c1)S[C@H](Cn1ccnc1)[C@@H]2OCc1ccc(Cl)s1	Selectivity ratio [3]: 2.5; IC50 [4]: 5 µM
2		O=C(Cc1ccccn1)N1CCC(=C2c3ccc(Cl)cc3CCc3cccnc32)CC1	
2	68	Clc1ccc2c(c1)S[C@H](Cn1ccnc1)[C@@H]2OCc1c(Cl)sc2ccccc12	Selectivity ratio [3]: 19; IC50 [4]: 38 µM
1.8		C=C1CC2C3C=C(Cl)C4=CC(=O)C(Br)CC4(C)C3CCC2(C)[C@@]1(O)C(C)=O (stereo not given in full)	
1.8	95	Fc1ccc2c(c1)[C@@H](OCc1ccsc1Cl)[C@@H](Cn1ccnc1)S2	Selectivity ratio [3]: 18.9; IC50 [4]: 34.1 µM
1.6	86	Clc1cc(Cl)c2c(c1)[C@@H](OCc1ccsc1Cl)[C@@H](Cn1ccnc1)S2	Selectivity ratio [3]: 10.1; IC50 [4]: 16.2 µM
1.5	76	Clc1sccc1CO[C@@H]1c2ccc3ccccc3c2S[C@@H]1Cn1ccnc1	Selectivity ratio [3]: 10; IC50 [4]: 15 µM
1.4	83	Clc1ccc(COC2c3c(Cl)cc(Cl)cc3SC2Cn2ccnc2)cc1 (stereo not given)	Selectivity ratio [3]: 13.4; IC50 [4]: 18.8 µM
1.4	93	Clc1cc2c(cc1Cl)C(OCc1ccsc1Cl)C(Cn1ccnc1)S2 (stereo not given)	Selectivity ratio [3]: 2.1; IC50 [4]: 2.9 µM
1.3		Clc1ccc2c(c1)S[C@H](Cn1ccnc1)[C@@H]2OCc1cccnc1Cl	Selectivity ratio [3]: 2.5; inhibition [6]: 95%; IC50 [4]: 3.3 µM
1.3	89	Clc1cccc2c1[C@@H](OCc1ccsc1Cl)[C@@H](Cn1ccnc1)S2	Selectivity ratio [3]: 28.1; IC50 [4]: 36.5 µM
1.3	95	Clc1ccc(COC2c3c(Cl)cccc3SC2Cn2ccnc2)cc1 (stereo not given)	IC50 [7]: 16 µM
1.2	95	Clc1ccc2c(c1)S[C@H](Cn1ccnc1)[C@@H]2OCc1ccc(Cl)c(Cl)c1	Selectivity ratio [3]: 10.8; IC50 [4]: 12.9 µM
1.14		O=C(Cc1ccncc1)N1CCC(=C2c3ccccc3CCc3ccccc32)CC1	
1.1	88	Clc1sccc1CO[C@@H]1c2cc(Br)ccc2S[C@@H]1Cn1ccnc1	Selectivity ratio [3]: 12.9; IC50 [4]: 14.2 µM
1.1	94	Clc1sccc1CO[C@@H]1c2ccccc2S[C@@H]1Cn1ccnc1	Selectivity ratio [3]: 42.5; IC50 [4]: 46.8 µM
1		CC(C)C(CP(=O)(O)C(Cc1ccccc1)NC(=O)OCc1ccccc1)C(=O)N[C@H](Cc1c[nH]c2ccccc12)C(=O)N[C@H](C)C(=O)O (stereo not given in full)	
0.95		O=C(Nc1ccccn1)N1CCN(C2c3ccc(Cl)cc3CCc3cccnc32)CC1 (stereo not given)	
0.87		O=C(Nc1ccncc1)N1CCC(=C2c3ccc(Cl)cc3CCc3cccnc32)CC1	
0.8		O=C(Cc1ccccc1)N1CCC(=C2c3ccc(Cl)cc3CCc3cccnc32)CC1	
0.7		COC(=O)[C@@H](Cc1ccccc1)NC(=O)[C@@H](Cc1c[nH]c2ccccc12)NC(=O)[C@H](Cc1ccccc1)CP(=O)(O)O	
0.7	96	Fc1ccc2c(c1)[C@@H](OCc1ccc(Cl)c(Cl)c1)[C@@H](Cn1ccnc1)S2	Selectivity ratio [3]: 14; IC50 [4]: 9.8 µM
0.7	91	Fc1ccc2c(c1)[C@@H](OCc1ccc(Cl)cc1Cl)[C@@H](Cn1ccnc1)S2	Selectivity ratio [3]: 26.1; IC50 [4]: 18.3 µM
0.6		O=C(Cc1cccnc1)N1CCC(=C2c3ccc(Cl)cc3CCc3cccnc32)CC1	
0.2	90	Clc1sccc1CO[C@@H]1c2c(ccc3c2CCCC3)S[C@@H]1Cn1ccnc1	Selectivity ratio [3]: 84; IC50 [4]: 16.8 µM
0.2	99	Clc1ccc(COC2c3cc(Cl)ccc3SC2Cn2ccnc2)c(Cl)c1 (stereo not given)	Selectivity ratio [3]: 3.5; IC50 [4]: 0.7 µM
